Compound activity from PubChem BioAssay.
PGC1a acetyl up = compounds raising PGC1a acetylation signal, primary screen, PGC1a modulator project, cell-based, U2OS, AlphaScreen, signal-increasing mode; overnight; activation, % at 15.6 µM; 0.21% of 350,000 active; AID 651723, 2012;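 active = every replicate reaching activation of at least 50%, whatever the mean replicate activation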;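 note: hits raise the AlphaScreen acetylation signal above neutral controls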
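Test system: U2OS cells expressing flag-PGC1a plus GCN5; Amount: 7000 U2OS cells per well; Compound: single test concentration per compound; Incubation: compound overnight at 37 °C, each detection step 1 h RT; Signal: AlphaScreen lysate read.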
An asterisk follows results filed as active. Many of the other results were omitted from the sample, so hits are more common in it than they were.

SMILES	PGC1a acetyl up
O=C1/C(=C/c2ccncc2)CCC/C1=C\c1ccncc1	-78
COc1ccccc1Nc1nc(NCCC(C)C)nc(N)c1[N+](=O)[O-]	-47
CCN1CCN(c2cc(C)c3cc(NC(=O)c4ccc(Br)o4)ccc3n2)CC1	53*
O=C(O)C1CCCN1S(=O)(=O)c1cc(Cl)ccc1Cl (centres undefined)	-42
COC(=O)c1ccc(Cl)c(NC(C)=O)c1	-47
CCOC(=O)CSc1nnc(-c2ccc(OC)cc2)n1CC	100*
CCOC(=O)C1=C(C)N=C2SC(C(=O)OC)=CC(=O)N2C1c1cccc(OC)c1 (centres undefined)	-51
COc1ccc(NC(=O)/C(Cl)=C(/Cl)S(=O)Cc2ccccc2)cn1 (centres undefined)	-71
Cn1c(SCc2ccon2)nc2ccccc2c1=O	-49
CN(C[C@H]1N[C@@H](CO)[C@@H]1c1ccc(C2=CCCC2)cc1)C(=O)c1cccc(F)c1	-76
CCc1cc(C=NC2CCCCC2)c(O)s1	61*
C=C1C(=O)O[C@H]2[C@H]1[C@@H](O)CC(=C)[C@@H]1CC(=O)[C@@H](C)[C@H]21	72*
O=C(NNS(=O)(=O)c1ccc(F)cc1)c1ccc(S(=O)(=O)N2CCCCC2)cc1	-41
O=C(O)CC1S/C(=N/N=C/c2ccc(Br)cc2)N(c2ccccc2)C1=O (centres undefined)	-75
Cc1ccccc1NCC(=O)N/N=C/C(Br)=C/c1ccccc1	150*
CC(C)(C)NC(=O)C(=O)NNC(=O)c1cccc([N+](=O)[O-])c1	-57
CN(Cc1ccccc1)C(=O)c1ccc2c(c1)NC(=O)C(N1CCOCC1)S2 (centres undefined)	-49
CCOC(=O)CS(=O)(=O)c1nc(-c2ccccc2)cc(C(F)(F)F)n1	-58
COc1ccc(CN(C)C[C@@H]2Oc3ccc(NS(=O)(=O)c4c(C)noc4C)cc3C(=O)N([C@H](C)CO)C[C@H]2C)cc1	-51
Cc1cccc(Oc2nccc(C(F)(F)F)c2C(=O)Nc2ccc(F)cc2F)c1	-85
CC(/C=N/NC(=O)c1cc(-c2ccc(Cl)cc2)nc2ccccc12)=C\c1ccco1	-53
C[C@H]1CCC/C=C/[C@@H]2C[C@H](O)C[C@H]2[C@H](O)[C@H](S(=O)c2ccc(O)cc2)CC(=O)O1 (some centres undefined)	-66
O=C(Nc1cccc(F)c1)N1C[C@@H]2N[C@H](C1)C2c1ccc(-c2ccc(F)cc2)cc1 (some centres undefined)	73*
Cc1ccc(NC(=O)c2ccc([N+](=O)[O-])o2)cc1S(=O)(=O)N1CCOCC1	191*
CS(=O)(=O)c1nc(-c2ccccc2)cc(C(F)(F)F)n1	-64
SMILES	PGC1a acetyl up
C[C@H](CO)N1C[C@H](C)[C@H](CN(C)C(=O)C2CCCCC2)Oc2cc(-c3ccccc3)ccc2S1(=O)=O	63*
Cc1ccc(NC(=O)CCC(=O)N/N=C/c2ccc([N+](=O)[O-])o2)cc1C	126*
Cc1cc(SCC(=O)NC(=O)NCc2ccco2)nc2ccccc12	85*
CC(C)(c1ccccc1)c1ccc(OCCCNCCO)cc1	88*
CC(=O)Nc1cccc(-c2ccnc3c2CC(C)(C(=O)Nc2ccc(C(C)C)cc2)O3)c1 (centres undefined)	70*
COc1ccccc1-c1ccc(C2[C@@H]3CN(Cc4cccc(F)c4)C[C@H]2N3)cc1 (some centres undefined)	72*
Oc1ccc(-c2nc(-c3ccc(O)c(O)c3)cs2)cc1	-46
C[C@@H]1CN([C@H](C)CO)C(=O)c2cccc(NC(=O)c3ccc(-c4nccs4)cc3)c2O[C@@H]1CN(C)Cc1ccc(C(=O)Nc2ccccc2N)cc1	-51
CCN(CC)c1cc(Cl)nc(N)n1	-43
CCCOc1ccc2ccccc2c1/C=C1\SC(=O)NC1=O	-76
C[C@H](CO)N1C[C@H](C)[C@@H](CN(C)C(=O)c2ccccn2)Oc2ncc(-c3cccc(C#N)c3)cc2C1=O	-58
CCOc1ccccc1OCCn1nnc2ccccc21	53*
CCOc1ccc(NS(=O)(=O)c2ccc3c(c2)oc(=O)n3C)cc1	-46
CN1CCN(/N=C/c2ccc(OCc3ccccc3)cc2)CC1	-41
Cn1ccc2cc(OCc3ccccc3)ccc21	54*
Cc1c(Cl)c([N+](=O)[O-])nn1CC(=O)NCc1cccnc1	-42
CC(C)NC(=O)N(C)C[C@H]1OCCCC[C@@H](C)Oc2ccc(NC(=O)CCCN(C)C)cc2C(=O)N([C@@H](C)CO)C[C@@H]1C	-51
CCCC[C@@]1(C2CCCC2)Cc2cc(OCC(=O)O)c(Cl)c(Cl)c2C1=O	-95
N#C/C(=C(/O)c1ccco1)c1nc2ccccc2[nH]1	61*
CCOC(=O)Cn1cc(/C=C(/C#N)C(=O)NC(C)C)c2ccccc21	-49
CC1CCCN(Cc2c(O)ccc3c4c(c(=O)oc23)CCCC4)C1 (centres undefined)	-49
CN(C)C(=O)c1ccc(-c2ccc([C@@H]3[C@H]4CN(C(=O)CC5CC5)CC(=O)N4[C@H]3CO)cc2)cc1	-47
CC1CCCN(S(=O)(=O)c2ccc3c(c2)n(C)c(=O)c(=O)n3C)C1 (centres undefined)	-49
Nc1cc2ccncc2c2ccccc12	-42
Cc1nc2ccccc2nc(C)c1=NO	-48
SMILES	PGC1a acetyl up
CC(C)(C)c1ccc(NC(=O)N2CCN(c3ccc([N+](=O)[O-])cn3)CC2)cc1	191*
C=CC(=O)NC(C)(C)Cc1ccccc1	-44
O=C(c1ccccc1)c1nn(-c2ccc(Cl)cc2)c(=O)cc1C(F)(F)F	179*
COc1ccc2c(c1)c1nc3ccccc3nc1n2CC(=O)OC(C)C	-46
O=C/C=C/c1ccc(-c2ccccc2)cc1	74*
O=C(O)c1cc(N2CCCCC2)ccn1	-48
CCOc1c(Br)cc(/C=C2/SC(=O)N(CC(=O)N3CCCC3)C2=O)cc1OC	96*
O=C(c1ccc(F)cc1)N(C(=O)c1ccc(F)cc1)c1ncccn1	-43
O=C1NC(=S)S/C1=C\C=C\c1ccc([N+](=O)[O-])o1	73*
CC(C)c1ccc(-c2nnn(CC(=O)N3CCCCC3)n2)cc1	-40
NNS(=O)(=O)c1ccc(Cc2ncc(C(F)(F)F)cc2Cl)s1	-50
COc1cc(CN2[C@@H]3CNC[C@H]2C3c2ccc(-c3ccccc3)cc2)cc(OC)c1 (some centres undefined)	52*
